Experimental data gathered from unrelated publications.
Target: NUAK family SNF1-like kinase 1 (NUAK1, Homo sapiens, UniProt O60285)

| SMILES | read-out | mode | technique | tested at | endpoint | value |
| --- | --- | --- | --- | --- | --- | --- |
| Nc1ncnc2occ(-c3ccc(NC(=O)Nc4cc(C(F)(F)F)ccc4F)cc3)c12 | cell-free assay | inhibitor |  | 20 µM | remaining signal | 70% |
| O=C1Nc2ccc(Cl)cc2C1=Cc1cc(Cl)c(O)c(Cl)c1 | cell-free assay |  |  | 0.5 µM | remaining signal | 72.5% |
| c1cc(CN2CCOCC2)cc(Nc2ncc(C3CC3)c(NCCc3c[nH]cn3)n2)c1 | enzyme activity | inhibitor | radiometric | 1 µM | remaining activity | 6% |
| CN(C)C(=O)Cn1cc(-c2nc(C3(c4ccc(-c5cnc(N)nc5)cc4)CC3)no2)cn1 | cell-free assay |  | competition with immobilised ligand | 1 µM | remaining binding | 82% |
| O=C(Nc1cnn(-c2csc(C(=O)NC3COC3)c2)c1)Nc1c(F)cccc1Cl | enzyme activity | inhibitor |  | 5 µM | remaining activity | 95.2% |
| O=C(NCCCNc1ccnc(Nc2cccc(NC(=O)N3CCCC3)c2)n1)C1CCC1 | enzyme activity | inhibitor | radiometric | 1 µM | remaining activity | 87% |
| Cc1ccc(NC(=O)c2ccc(C)c(C(F)(F)F)c2)cc1C#Cc1nn(C2CCC(O)CC2)c2ncnc(N)c12 (stereo not drawn) | cell-free assay |  |  | 10 µM | remaining signal | 108% |
| C=CC(=O)Nc1cc(Nc2nccc(Nc3cc(Cl)c(F)cc3C(C)(C)O)n2)c(OC)cc1N1CC[C@@H](N(C)C)C1 | enzyme activity | inhibitor |  | 1 µM | inhibition | 17% |
| Cc1nn(CC(F)(F)F)cc1Nc1ncc(Br)c(NCCCNC(=O)C2CCC2)n1 | enzyme activity | inhibitor | radiometric | 1 µM | remaining activity | 22% |
| N#Cc1ccc(Nc2ccc3[nH]c(=O)[nH]c3c2)c(Cl)c1 | cell-free assay |  | competition with immobilised ligand | 1 µM | remaining binding | 100% |
| CN(C)C1CCN(CC#Cc2nn(C3CCCC3)c3nc(NCc4ccccc4)ncc23)C1 (stereo not drawn) | enzyme activity | inhibitor | FRET | 1 µM | inhibition | 10% |
| NS(=O)(=O)c1cc(NC(=O)C2(c3ccccc3Cl)CC2)ccc1Oc1cccc(Cl)c1 | cell-free assay |  | competition with immobilised ligand | 1 µM | remaining binding | 95% |
| COc1cc2c(Nc3ccc(Br)cc3F)ncnc2cc1OCC1CCN(C)CC1 | cell-free assay |  |  | 0.5 µM | remaining signal | 92.7% |
| CCCS(=O)(=O)Nc1ccc(F)c(C(=O)c2c[nH]c3ncc(-c4ccc(Cl)cc4)cc23)c1F | enzyme activity | inhibitor |  | 1 µM | inhibition | < 20% |
| Cc1nn(CC(F)(F)F)cc1Nc1ncc(Br)c(NCCc2cnc[nH]2)n1 | enzyme activity | inhibitor | radiometric | 1 µM | remaining activity | 13% |
| CC(=O)Nc1c(C(C)=O)c(=O)n(C)c2nc(-c3ccc(Cl)cc3Cl)c(-c3ccc(Cl)cc3)cc12 | cell-free assay |  | competition with immobilised ligand | 1 µM | remaining binding | 100% |
| O=C(NCCCNc1nc(Nc2cccc(NC(=O)N3CCCC3)c2)ncc1I)c1cccs1 | enzyme activity | inhibitor | radiometric | 1 µM | remaining activity | 2% |
| COc1cc(-c2cn(C3CCc4c(F)cccc4N(CC(F)(F)F)C3=O)nn2)ccc1-n1cnc(C)c1 (stereo not drawn) | cell-free assay |  | competition with immobilised ligand | 1 µM | remaining binding | 100% |
| CN1CCc2cc(Nc3ncc(C4CC4)c(NCCCNC(=O)C4CCC4)n3)ccc2C1 | enzyme activity | inhibitor | radiometric | 1 µM | remaining activity | 6% |
| Cc1ccc(Nc2nccc(N(C)c3ccc4c(C)n(C)nc4c3)n2)cc1S(N)(=O)=O | enzyme activity | inhibitor |  | 0.3 µM | inhibition | 14% |
| O=C1NC(c2ccccn2)Sc2ccccc21 (stereo not drawn) | cell-free assay |  | competition with immobilised ligand | 1 µM | remaining binding | 95% |
| NS(=O)(=O)c1ccc(CNc2ccnc(Nc3cccc(NC(=O)N4CCCC4)c3)n2)cc1 | enzyme activity | inhibitor | radiometric | 1 µM | remaining activity | 78% |
| c1ccc(N2CCN(Cc3nc4ccccc4[nH]3)CC2)nc1 | binding |  | competition with immobilised ligand | 1 µM | remaining binding | 89% |
| CNC(=O)c1cc(Oc2ccc(NC(=O)Nc3ccc(Cl)c(C(F)(F)F)c3)cc2)ccn1 | enzyme activity | inhibitor |  | 10 µM | inhibition | 2% |
| CO[C@H]1CC[C@H](CNc2ccc(S(=O)(=O)NC(=O)c3ccc(N4CCN(CC5=C(c6ccc(Cl)cc6)CC(C)(C)CC5)CC4)cc3Oc3cnc4[nH]ccc4c3)cc2[N+](=O)[O-])CC1 | cell-free assay |  | competition with immobilised ligand | 1 µM | remaining binding | 100% |
| NS(=O)(=O)c1ccc(CNc2ccnc(Nc3cccc(CN4CCOCC4)c3)n2)cc1 | enzyme activity | inhibitor | radiometric | 1 µM | remaining activity | 79% |
| C#Cc1cccc(Nc2ncnc3cc(OCCOC)c(OCCOC)cc23)c1 | cell-free assay |  |  | 0.5 µM | remaining signal | 98% |
